Sampled rows, rich in hits. Any-hit rate of the full collection: about 1.9%.
FAS-TE inh = FAS thioesterase domain inhibitors, primary screen, biochemical, fluorescence intensity, uHTS; Fatty acid synthase (Homo sapiens), P49327; recombinant FAS-TE, OMFH fluorogenic substrate, fluorescence endpoint; inhibition, % at 15 µM; hit rate 0.67% among 360,000;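 active means compounds whose normalised, plate-corrected inhibition of enzyme fluorescence in the single-dose primary screen is 50% or more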
SENP1 inh = human SENP1 catalytic domain inhibitors, primary screen, biochemical, FRET, uHTS. Sentrin-specific protease 1 (Homo sapiens), Q9P0U3. recombinant SENP1 catalytic domain, CyPet-SUMO1-YPet FRET cleavage. inhibition, % at 10 µM. hit rate 0.21% among 360,000;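 active means inhibition at least 30% at 10 µM, raw YFP signal under a set limit, fluorescence ratio 0.5 to 1.5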
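Material – human SENP1 catalytic domain · Input – SENP1 enzyme, 20 pM final · Compound dosing – single concentration of 10 µM compound, 0.5% DMSO final · Timing – enzyme reaction for 50 min at room temperature, dark · Measured by – FRET fluorescence in CFP and YFP emission channels · Control set – no-enzyme wells low, DMSO-plus-enzyme wells high control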
ADAM10 inh = human ADAM10 inhibitors, primary screen, biochemical, QFRET, HTS | hit rate 0.62% among 370,000 | Disintegrin and metalloproteinase domain-containing protein 10 (Homo sapiens), O14672 | inhibition, % at 7 µM | recombinant ADAM10, EDANS/DABCYL FRET peptide cleavage, 3 h;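 active means inhibition above a per-campaign cutoff equal to the mean of compounds falling between control-based bounds plus 3 SD, cut at about 20% in these data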
ADAM17 inh = ADAM17 inhibitors, primary screen, biochemical, QFRET; inhibition, % at 6.95 µM; AID 720648, 2013; recombinant ADAM17, EDANS/DABCYL FRET peptide cleavage; Disintegrin and metalloproteinase domain-containing protein 17 (Homo sapiens), P78536; hit rate 0.83% among 370,000;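 active means inhibition above the mean of compounds lying between control limits plus 3 SD, set per campaign, cut at about 8.5% in these data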
FAS-TE conf = FAS thioesterase domain inhibitors, confirmation, biochemical, fluorescence intensity, single concentration; shares compounds with FAS-TE inh; recombinant FAS-TE, OMFH fluorogenic substrate; inhibition, % at 15 µM; hit rate 45% among 2,300;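 active means compounds inhibiting the enzyme by at least 50% at 15 µM in any one of the replicates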
Numbers stand for hits; . = inactive; / = no result given.

SMILES	FAS-TE inh	SENP1 inh	ADAM10 inh	ADAM17 inh	FAS-TE conf
CC(C)C1Nc2ccc(C(=O)NC3CCCCC3)cc2NC1=O (configuration not stated)	.	.	/	/	/
Cc1nc2cc(C(F)(F)F)ccc2n1CCNc1nc(-c2ccc(F)cc2)cs1	.	.	.	.	/
CC(C)C(=O)Nc1nc(-c2ccc(S(=O)(=O)N3CCOCC3)cc2)cs1	85	.	.	.	86
CC(C)CCN1C(=O)c2ccc(C(=O)OCn3nnc4ccccc4c3=O)cc2C1=O	55	.	.	.	.
C[C@@]12C(=O)Nc3cc(F)ccc3C(=O)N1[C@H]1c3cc(Br)ccc3OC[C@@H]1[C@@H]2c1ccccc1	80	.	.	.	.
C[C@@H]1COc2cc(F)ccc2S(=O)(=O)N1C	/	/	.	.	/
COc1ccc(-c2cc([N+](=O)[O-])ccc2OCC(=O)N(C)CC(=O)Nc2ccc(C)cc2)cc1	60	.	.	.	64
COc1ccc([N+](=O)[O-])cc1NC(=O)C(C)OC(=O)/C=C/c1ccco1 (configuration not stated)	62	.	.	.	59
Cc1ccc([N+](=O)[O-])cc1N(CC(=O)NC1CCCC1)S(C)(=O)=O	.	.	.	.	/
COc1ccc(/C=C(\NC(=O)c2ccc([N+](=O)[O-])cc2)C(=O)NCCN2CCOCC2)cc1	64	.	.	.	73
Cc1cccc(C(=O)NCCC(=O)Nc2ccc(F)c([N+](=O)[O-])c2)c1	54	.	.	.	68
O=C(CC(C(=O)O)c1ccc(Cl)cc1)c1ccc(Cl)c(Cl)c1 (configuration not stated)	80.4	.	.	.	81.5
Cn1c(NC(=O)c2ccccc2)nc(Cc2ccccc2)c1-c1ccccc1	/	/	.	.	/
Cc1ccc(N2C(=N)/C(=C3/Nc4ccccc4S3)C(c3ccccc3)C2=O)cc1 (configuration not stated)	63	.	.	.	.
COc1ccc(N2CCN(CCCNC(=O)Cc3ccc(C(F)(F)F)cc3)CC2)cc1	/	/	.	.	/
CCOC(=O)c1nc(NNC(=O)c2ccc([N+](=O)[O-])cc2)sc1C	53	.	.	.	.
Cc1cccc(Nc2nnc(-c3ccc(N4CCOCC4)c([N+](=O)[O-])c3)c3ccccc23)c1	82	.	.	.	.
COc1ccc([N+](=O)[O-])cc1NC(=O)CCC(=O)c1cccs1	65	.	.	.	48
O=C(Nc1ccc2ccccc2c1)C1CC2CCC1C2 (configuration not stated)	/	/	.	.	/
COc1ccc(/C=N/Nc2ccc(C(=O)O)cc2)cc1Br	.	.	.	.	/
O=C(NCc1cccc(Cl)c1)O[C@H]1CC[C@@]23CCCN2C(=O)CCC[C@H]3C1	/	/	.	.	/
COc1ccc(NC(=O)CN(c2ccc([N+](=O)[O-])cc2)S(=O)(=O)c2ccccc2)cc1	64	.	.	.	74
CN(C(=O)CNC(=O)c1ccccc1OCC(=O)Nc1ccc(I)cc1)c1ccccc1	/	/	.	.	/
CCOc1ccc(CCN2C(=S)N([C@@H](Cc3ccccc3)CN3CCC[C@@H]3CN3C(=S)NC[C@@H]3Cc3ccc(O)cc3)C[C@@H]2CC(C)C)cc1	.	.	.	.	/
C[C@H](CO)N1C[C@H](C)[C@@H](CN(C)S(=O)(=O)c2cn(C)cn2)Oc2c(NC(=O)Nc3ccc(C(F)(F)F)cc3)cccc2C1=O	.	.	.	.	/
SMILES	FAS-TE inh	SENP1 inh	ADAM10 inh	ADAM17 inh	FAS-TE conf
Cn1c2ccccc2c2ccc3c(c21)C(=O)C=CC3=O	.	.	.	.	/
S=C(Nc1ccccc1)OC1CCC12CCC(c1ccccc1)CC2 (configuration not stated)	/	/	.	.	/
Cc1ccc(NC(=S)N=Nc2c(O)n(C)c3ccc(S(=O)(=O)N4CCOCC4)cc23)cc1C	73	.	.	.	.
O=C(COC(=O)CC1CC2CCC1C2)Nc1cc([N+](=O)[O-])ccc1F (configuration not stated)	80.0	.	.	.	87.4
CC(C)(C)SCCNC(=O)/C=C/c1cccc([N+](=O)[O-])c1	72	.	.	.	62
O=C(COc1cccc(Cl)c1)Nc1nc(-c2ccc(S(=O)(=O)N3CCOCC3)cc2)cs1	66	.	.	.	23
Cc1ccc(-n2c(SCC(=O)c3c(N)n(C)c(=O)n(C)c3=O)nc3sc4c(c3c2=O)CCCC4)c(C)c1	52	.	.	.	.
COc1cc(/C=N\NC(=O)c2cccc(Cl)c2)ccc1Oc1ccc([N+](=O)[O-])cn1	.	.	.	.	/
CCN(CC(=O)NCc1ccc(Cl)cc1)C(=O)/C=C/c1ccc(Cl)c([N+](=O)[O-])c1	65.0	.	.	.	.
CS(=O)(=O)c1ccc2nc(NC(=O)c3cc(-c4ccccc4)nn3-c3ccccc3)sc2c1	86	.	.	.	.
O=[N+]([O-])c1ccc(Oc2cccc(C(F)(F)F)c2)nc1	.	.	.	.	/
O=[N+]([O-])c1ccc(Cn2cc(-c3cccc(C(F)(F)F)c3)nn2)cc1	55	.	.	.	.
COc1ccc(CCC[C@H](CCC(=O)N(c2ccccc2)c2ccccc2)CCc2ccccc2)cc1	/	/	.	.	/
O=[N+]([O-])c1ccc(S(=O)(=O)Nc2ccc(-c3ccc(N4CCCC4)nn3)cc2)cc1	.	.	.	.	/
O=[N+]([O-])c1ccc(Cl)c(S(=O)(=O)Nc2cccc(-c3ccc(N4CCCC4)nn3)c2)c1	58.0	.	.	.	65.7
COc1ccc(C2=NN(C(=O)c3ccccc3)C(c3cccc([N+](=O)[O-])c3)C2)cc1 (configuration not stated)	75	.	.	.	.

High-throughput results: PubChem BioAssay, several laboratories
